Measurements published in ChEMBL document CHEMBL1125311, “Inhibition of human leukocyte elastase. 4. Selection of a substituted cephalosporin (L-658,758) as a topical aerosol” (J Med Chem, 1992).

Key:
[1] = biological target: T1, Neutrophil elastase (Homo sapiens) (UniProt P08246)
T1 sequence (whole entry): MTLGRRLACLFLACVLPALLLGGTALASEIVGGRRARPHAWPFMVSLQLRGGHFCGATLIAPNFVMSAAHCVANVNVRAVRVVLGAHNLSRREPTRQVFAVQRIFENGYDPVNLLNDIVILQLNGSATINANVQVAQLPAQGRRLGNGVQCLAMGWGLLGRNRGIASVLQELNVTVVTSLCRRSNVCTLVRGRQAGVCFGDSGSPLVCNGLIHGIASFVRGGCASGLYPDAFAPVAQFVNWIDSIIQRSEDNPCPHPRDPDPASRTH

Cricetinae gen. sp. [2] = assay: Compound was evaluated in vivo for inhibition of HLE-induced hemorrhage in hamster lung at 100 microg, 90 min after administration; assay type: functional, Cricetulus griseus
Cricetinae gen. sp. [3] = assay: Compound was evaluated in vivo for inhibition of HLE-induced hemorrhage in hamster lung at 100 microg, 30 min after administration; assay type: functional, Cricetulus griseus
How it was run: (§1)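 Hamster, intratracheal dosing of compound (per animal) 30 min before IT instillation of 50 μg HLE (50 units in Experimental); hemorrhage read 3 h later: lungs lavaged with saline, hemoglobin in lavage measured at 414 nm. Percent inhibition from drug-treated vs vehicle-treated hemorrhage; three animals per dose and time. Titration at 100, 30, 10, 3 μg/animal gives ED50.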

Cricetinae gen. sp. [4] = assay: Compound was evaluated in vivo for inhibition of HLE-induced hemorrhage in hamster lung at 10 microg 30 min after administration; assay type: functional, Cricetulus griseus
How it was run: as §1

Cricetinae gen. sp. [5] = assay: Compound was evaluated in vivo for inhibition of HLE-induced hemorrhage in hamster lung at 200 microg after 180 min of administration; assay type: functional, Cricetulus griseus
How it was run: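 Hamster duration protocol: 200 μg/animal given intratracheally 60, 120, 180 or 240 min before IT HLE instillation; hemorrhage scored after 3 h as hemoglobin (414 nm) in saline lung lavage, relative to vehicle-treated animals; three animals per point. T50 taken as time at which 50% inhibition is still obtained.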

Cricetinae gen. sp. [6] = assay: Compound was evaluated in vivo for inhibition of HLE-induced hemorrhage in hamster lung at 100 microg 30 min after administration; assay type: functional, Cricetulus griseus
How it was run: as §1

[7] = Half-life value of the compound.; assay type: ADME
How it was run: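 Chemical stability: compound dissolved at 1 mg/mL in 0.5 M MOPS, pH 8.0, held at 25 °C in capped vial; aliquots quenched in 2% aqueous TFA and analysed by reverse-phase HPLC over one to two half-lives. Peak areas fit to first-order decay F(t)=A/2^(t/t1/2) to give t1/2.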

Cricetinae gen. sp. [8] = assay: Compound was evaluated in vivo for inhibition of HLE-induced hemorrhage in hamster lung at 30 microg 30 min after administration; assay type: functional, Cricetulus griseus
How it was run: as §1

| k obs / 1 [1] | half-life [7] | SMILES | Inhibition (Cricetinae gen. sp. [2]) | Inhibition (Cricetinae gen. sp. [3]) | Inhibition (Cricetinae gen. sp. [4]) | Inhibition (Cricetinae gen. sp. [5]) | Inhibition (Cricetinae gen. sp. [6]) | Inhibition (Cricetinae gen. sp. [8]) |
| --- | --- | --- | --- | --- | --- | --- | --- | --- |
| 63900 M⁻¹ s⁻¹ |  | CO[C@H]1C(=O)N2C(C(=O)OC(C)(C)C)=C(COC(=O)N[C@@H](Cc3ccccc3)C(=O)O)CS(=O)(=O)[C@H]12 | 10% | 87% |  |  |  |  |
| 300 M⁻¹ s⁻¹ | 13 h | CO[C@H]1C(=O)N2C(C(=O)N(C)CC(=O)O)=C(COC(C)=O)CS(=O)(=O)[C@H]12 |  |  | 67% | 54% | 90% |  |
| 3700 M⁻¹ s⁻¹ |  | CO[C@H]1C(=O)N2C(C(=O)OC(C)(C)C)=C(CSc3nnnn3CC(=O)O)CS(=O)(=O)[C@H]12 |  |  |  |  | 89% | 77% |
